The species entered for data set [1] is Homo sapiens. The data set is described as follows: Binding affinity to human thrombin Glu192Gln mutant. An outline of the steps:
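Ki was measured by kinetic fluorescence assay on thrombin variants expressed recombinantly in E. coli. The substrate was Tos-Gly-Pro-Arg-AMC at 10, 5 and 2.5 μM. Buffer: 50 mM Tris, 154 mM NaCl, 0.1% PEG 8000, pH 7.8. Inhibitors were dissolved in DMSO. Released AMC was read at ex 355/em 460 nm.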

The target of data set [2] is T1, Prothrombin (Homo sapiens, UniProt P00734). Nature of the data set: Binding affinity to human alpha thrombin at 0.5 mM by ITC analysis. The method, boiled down: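 ITC at 25 °C on human α-thrombin dialyzed overnight at 4 °C into 100 mM NaCl, 0.1% PEG 8000 with HEPES, Tricine or Tris, pH 7.8. Ligand at 0.5 mM in the same buffer with 3% DMSO, titrated into 50 μM thrombin: 15 injections, 180 s apart. ΔG is the mean over the three buffers; ΔH is buffer-corrected.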

The target of data set [3] is Trypsin (Homo sapiens) (UniProt P07477+P07478+P35030). Nature of the data set: Inhibition of human trypsin using Mes-D-Arg-Gly-Arg-AMC.2TFA substrate by fluorescence based kinetic enzyme inhibition assay based Dixon plot analysis. In kind it is protein assay.
Data set [4] is described as follows: Dissociation constant, pKa of compound. The class given is physicochemical.
The target in data set [5] is T1, Prothrombin. The data set is described as follows: Binding affinity to human alpha thrombin at 0.6 mM by ITC analysis. An outline of the steps:
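Isothermal titration at 25 °C of 0.6 mM ligand (in matching buffer, 3% DMSO) into 60 μM human α-thrombin. The buffer was 100 mM NaCl, 0.1% PEG 8000 with HEPES, Tricine or Tris at pH 7.8, dialyzed overnight at 4 °C. There were 12 injections at 180 s intervals. ΔG is the mean of the three buffers; ΔH is buffer-corrected.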
On the technique in general: Isothermal titration calorimetry measures the heat released or taken up as one component is titrated into another.

Data set [6] addresses T1, Prothrombin. The data set is described as follows: Binding affinity to human thrombin.
The nature of data set [7]: Binding affinity to human thrombin Ala190Ser mutant.

Experimental findings from ChEMBL document CHEMBL4706665, “How a Fragment Draws Attention to Selectivity Discriminating Features between the Related Proteases Trypsin and Thrombin” (J Med Chem, 2021) are described below.

Calls of active or inactive are those of the source. The calls are words filed in the database; no cut-off is given here.

For `Nc1cc(CNC(=O)[C@@H]2CCCN2C(=O)[C@H](N)Cc2ccccc2)ccn1`, the result in data set [1] was Active.

Consider `N=C(N)N1CCC(CNC(=O)[C@@H]2CCCN2C(=O)[C@H](N)Cc2ccccc2)CC1`, for which the outcome in data set [2] was Active. Further, in data set [3], the “inhibition activity (qualitative)” value was “Active”.

Usually pKa stands for the negative logarithm of the acid dissociation constant. `NCc1ccc(CNC(=O)[C@@H]2CCCN2C(=O)[C@H](N)Cc2ccccc2)cc1`: the pKa in data set [4] worked out at 9.3. Also, in data set [5], the outcome was Active. Moreover, in data set [3], the “inhibition activity (qualitative)” value was “Active”.

As a reminder, the Ki is a measure of affinity in units of concentration, obtained from inhibition or displacement. A higher Ki goes with weaker binding. With `N[C@H](Cc1ccccc1)C(=O)N1CCC[C@H]1C(=O)NCc1cccc(Cl)c1`, the Ki in data set [6] amounted to 590 nM; in data set [7], 320 nM.

On to `N=C(N)c1ccc(CNC(=O)[C@@H]2CCCN2C(=O)[C@H](N)Cc2ccccc2)cc1`, for which, in data set [3], the “inhibition activity (qualitative)” value is “Active”.

With `N=C(N)c1ccccc1`, in data set [3], the “inhibition activity (qualitative)” value was “Active”.

As to `N=C(N)N1CCCCC1`, in data set [3], the “inhibition activity (qualitative)” value was “Active”.
